# ChEMBL document CHEMBL5058577, “EUbOPEN Chemogenomics Library 2 (Multiplex)” (2022)
# Test system: U2OS
# Assay: Multiplex assay against U2OS
# Type: toxicity, cell-based
# Details: human
# Summary of the method: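 Cells stained live at seeding with Hoechst33342, BioTracker Green Microtubule Cytoskeleton Dye, MitoTracker Red and Annexin V Alexa Fluor 680 were imaged on a CQ1 microscope at 37°C and 5% CO2 after compound addition. Their classification by CellPathfinder machine-learning gating ran from Hoechst high-intensity objects versus normal cells, to healthy, pyknosed or fragmented nuclei among normal cells, to mitotic or apoptotic among pyknosed cells. Tubulin, mitochondrial-mass and membrane-permeability phenotypes are per cents of healthy-nucleus cells.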
# [1] = 12 h, 1 µM, compound concentration 1 uM, replicate 1
# [2] = 12 h, 1 µM, compound concentration 1 uM, replicate 2
# [3] = 12 h, 10 µM, compound concentration 10 uM, replicate 1
# [4] = 12 h, 10 µM, compound concentration 10 uM, replicate 2
# [5] = 24 h, 1 µM, compound concentration 1 uM, replicate 1
# [6] = 24 h, 1 µM, compound concentration 1 uM, replicate 2
# [7] = 24 h, 10 µM, compound concentration 10 uM, replicate 1
# [8] = 24 h, 10 µM, compound concentration 10 uM, replicate 2
# [9] = 48 h, 1 µM, compound concentration 1 uM, replicate 1
# [10] = 48 h, 1 µM, compound concentration 1 uM, replicate 2
# [11] = 48 h, 10 µM, compound concentration 10 uM, replicate 1
# [12] = 48 h, 10 µM, compound concentration 10 uM, replicate 2
structure (smiles),measurement,setting,value
COc1cc(C(=O)N(CCCc2ccccc2)Cc2ccc(CC(=O)O)cc2)cc(OC)c1C,Population Apoptotic (%),[1],95%
same,Population Fragmented Nuclei (%),[1],29%
same,Population Healthy Nuclei (%),[1],60%
same,Population Hoechst High Intensity Objects (%),[1],4%
same,Population Membrane Permeable-Phenotype (%),[1],7%
same,Population Mitochondria Different-Phenotype (%),[1],4%
same,Population Mitotic Cells (%),[1],4%
same,Population Normal (%),[1],95%
same,Population Pyknosed Nuclei (%),[1],10%
same,Population Tubulin-Different-Phenotype (%),[1],4%
same,Total Cell Count,[1],228
same,Population Apoptotic (%),[2],70%
same,Population Fragmented Nuclei (%),[2],23%
same,Population Healthy Nuclei (%),[2],65%
same,Population Membrane Permeable-Phenotype (%),[2],8%
same,Population Mitochondria Different-Phenotype (%),[2],1%
same,Population Mitotic Cells (%),[2],30%
same,Population Pyknosed Nuclei (%),[2],11%
same,Population Tubulin-Different-Phenotype (%),[2],1%
same,Total Cell Count,[2],93
same,Population Apoptotic (%),[3],82%
same,Population Fragmented Nuclei (%),[3],22%
same,Population Healthy Nuclei (%),[3],71%
same,Population Hoechst High Intensity Objects (%),[3],0%
same,Population Membrane Permeable-Phenotype (%),[3],5%
same,Population Mitochondria Different-Phenotype (%),[3],0%
same,Population Mitotic Cells (%),[3],17%
same,Population Normal (%),[3],99%
same,Population Pyknosed Nuclei (%),[3],6%
same,Population Tubulin-Different-Phenotype (%),[3],2%
same,Total Cell Count,[3],262
same,Population Apoptotic (%),[4],100%
same,Population Fragmented Nuclei (%),[4],15%
same,Population Healthy Nuclei (%),[4],79%
same,Population Hoechst High Intensity Objects (%),[4],1%
same,Population Membrane Permeable-Phenotype (%),[4],2%
same,Population Mitochondria Different-Phenotype (%),[4],3%
same,Population Mitotic Cells (%),[4],0%
same,Population Normal (%),[4],98%
same,Population Pyknosed Nuclei (%),[4],4%
same,Population Tubulin-Different-Phenotype (%),[4],4%
same,Total Cell Count,[4],171
same,Population Apoptotic (%),[5],84%
same,Population Fragmented Nuclei (%),[5],29%
same,Population Healthy Nuclei (%),[5],61%
same,Population Hoechst High Intensity Objects (%),[5],2%
same,Population Membrane Permeable-Phenotype (%),[5],7%
same,Population Mitochondria Different-Phenotype (%),[5],6%
same,Population Mitotic Cells (%),[5],15%
same,Population Normal (%),[5],97%
same,Population Pyknosed Nuclei (%),[5],9%
same,Population Tubulin-Different-Phenotype (%),[5],4%
same,Total Cell Count,[5],288
same,Population Apoptotic (%),[6],73%
same,Population Fragmented Nuclei (%),[6],22%
same,Population Healthy Nuclei (%),[6],64%
same,Population Hoechst High Intensity Objects (%),[6],4%
same,Population Membrane Permeable-Phenotype (%),[6],2%
same,Population Mitochondria Different-Phenotype (%),[6],2%
same,Population Mitotic Cells (%),[6],26%
same,Population Normal (%),[6],95%
same,Population Pyknosed Nuclei (%),[6],13%
same,Population Tubulin-Different-Phenotype (%),[6],0%
same,Total Cell Count,[6],120
same,Population Apoptotic (%),[7],94%
same,Population Fragmented Nuclei (%),[7],18%
same,Population Healthy Nuclei (%),[7],76%
same,Population Hoechst High Intensity Objects (%),[7],0%
same,Population Membrane Permeable-Phenotype (%),[7],7%
same,Population Mitochondria Different-Phenotype (%),[7],2%
same,Population Mitotic Cells (%),[7],5%
same,Population Normal (%),[7],99%
same,Population Pyknosed Nuclei (%),[7],5%
same,Population Tubulin-Different-Phenotype (%),[7],3%
same,Total Cell Count,[7],318
same,Population Apoptotic (%),[8],84%
same,Population Fragmented Nuclei (%),[8],12%
same,Population Healthy Nuclei (%),[8],80%
same,Population Hoechst High Intensity Objects (%),[8],2%
same,Population Mitochondria Different-Phenotype (%),[8],5%
same,Population Mitotic Cells (%),[8],15%
same,Population Normal (%),[8],97%
same,Population Pyknosed Nuclei (%),[8],6%
same,Population Tubulin-Different-Phenotype (%),[8],5%
same,Total Cell Count,[8],192
same,Population Apoptotic (%),[9],86%
same,Population Fragmented Nuclei (%),[9],23%
same,Population Healthy Nuclei (%),[9],69%
same,Population Hoechst High Intensity Objects (%),[9],3%
same,Population Membrane Permeable-Phenotype (%),[9],5%
same,Population Mitochondria Different-Phenotype (%),[9],2%
same,Population Mitotic Cells (%),[9],13%
same,Population Normal (%),[9],96%
same,Population Pyknosed Nuclei (%),[9],7%
same,Population Tubulin-Different-Phenotype (%),[9],4%
same,Total Cell Count,[9],408
same,Population Apoptotic (%),[10],78%
same,Population Fragmented Nuclei (%),[10],22%
same,Population Healthy Nuclei (%),[10],64%
same,Population Hoechst High Intensity Objects (%),[10],6%
same,Population Membrane Permeable-Phenotype (%),[10],7%
same,Population Mitochondria Different-Phenotype (%),[10],5%
same,Population Mitotic Cells (%),[10],21%
same,Population Normal (%),[10],93%
same,Population Pyknosed Nuclei (%),[10],12%
same,Population Tubulin-Different-Phenotype (%),[10],6%
same,Total Cell Count,[10],159
same,Population Apoptotic (%),[11],93%
same,Population Fragmented Nuclei (%),[11],18%
same,Population Healthy Nuclei (%),[11],75%
same,Population Hoechst High Intensity Objects (%),[11],1%
same,Population Membrane Permeable-Phenotype (%),[11],4%
same,Population Mitochondria Different-Phenotype (%),[11],2%
same,Population Mitotic Cells (%),[11],6%
same,Population Normal (%),[11],98%
same,Population Pyknosed Nuclei (%),[11],6%
same,Population Tubulin-Different-Phenotype (%),[11],2%
same,Total Cell Count,[11],504
same,Population Apoptotic (%),[12],94%
same,Population Fragmented Nuclei (%),[12],15%
same,Population Healthy Nuclei (%),[12],71%
same,Population Hoechst High Intensity Objects (%),[12],3%
same,Population Membrane Permeable-Phenotype (%),[12],8%
same,Population Mitochondria Different-Phenotype (%),[12],1%
same,Population Mitotic Cells (%),[12],5%
same,Population Normal (%),[12],96%
same,Population Pyknosed Nuclei (%),[12],13%
same,Population Tubulin-Different-Phenotype (%),[12],4%
same,Total Cell Count,[12],280
